≈ marks a conversion by molar mass, not a printed value.
Key:
Clostridioides difficile [1] = test: Antibacterial activity against Clostridium difficile 8282 incubated for 46 hrs in anaerobic condition by CLSI-based broth microdilution assay; type: functional
Clostridioides difficile [2] = test: Antibacterial activity against Clostridium difficile ATCC 700057 incubated for 46 hrs in anaerobic condition by CLSI-based broth microdilution assay; type: functional
[3] = tested on: Mycobacterium tuberculosis; test: Antimycobacterial activity against recombinant Mycobacterium tuberculosis H37Rv expressed in green fluorescence protein by measuring increase in fluorescence after 10 days in presence of middlebrook 7H9/OADC medium by GFP reporter gene assay; type: functional; conditions: 240 h, time 10 day
Clostridioides difficile [4] = test: Antibacterial activity against Clostridium difficile ATCC 43255 incubated for 46 hrs in anaerobic condition by CLSI-based broth microdilution assay; type: functional
Clostridioides difficile [5] = test: Antibacterial activity against Clostridium difficile BAA-1805 incubated for 46 hrs in anaerobic condition by CLSI-based broth microdilution assay; type: functional
Clostridioides difficile [6] = test: Antibacterial activity against Clostridium difficile ATCC 9689 incubated for 46 hrs in anaerobic condition by CLSI-based broth microdilution assay; type: functional; conditions: ATCC 9689 = DSM 1296
Clostridioides difficile [7] = test: Antibacterial activity against Clostridium difficile 8260 incubated for 46 hrs in anaerobic condition by CLSI-based broth microdilution assay; type: functional
Clostridioides difficile [8] = test: Antibacterial activity against Clostridium difficile 8264 incubated for 46 hrs in anaerobic condition by CLSI-based broth microdilution assay; type: functional
Staphylococcus aureus = test: Antibacterial activity against Staphylococcus aureus ATCC 29213 incubated overnight by broth dilution method; type: functional
Procedure, shortened: (§1)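 Strains pre-grown overnight at 37 °C on Mueller Hinton II agar; CLSI broth dilution, inoculum about 7.5 × 10^5 CFU/well. Compounds taken from 1.0 mg/mL stocks in 50 % methanol/H2O, diluted in H2O as 2-fold series. Plates held at 37 °C overnight; MIC read visually as lowest concentration with no growth.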

Bacillus subtilis = test: Antibacterial activity against Bacillus subtilis DSM3256 incubated overnight by broth dilution method; type: functional; procedure, shortened: as §1
Clostridioides difficile [9] = test: Antibacterial activity against Clostridium difficile 5680 incubated for 46 hrs in anaerobic condition by CLSI-based broth microdilution assay; type: functional
Clostridioides difficile [10] = test: Antibacterial activity against Clostridium difficile BAA-1875 incubated for 46 hrs in anaerobic condition by CLSI-based broth microdilution assay; type: functional
Clostridioides difficile [11] = test: Antibacterial activity against Clostridium difficile 8290 incubated for 46 hrs in anaerobic condition by CLSI-based broth microdilution assay; type: functional
[12] = Aqueous solubility of the compound in phosphate buffer at pH 7 after 5 hrs by UHPLC analysis; type: physicochemical
Procedure, shortened: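 Solid added to 1.0 mL pH 7 phosphate buffer containing 50 µg/mL caffeine internal standard until saturated. Stirred 5 h at room temperature, passed through a 0.22 µm filter, then run on C18 UHPLC with a water/MeCN + 0.1 % HCOOH gradient. Analyte/IS peak-area ratio was converted to concentration using a linear calibration from MeOH standards at 50–500 µg/mL.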

Row | SMILES | MIC (Clostridioides difficile [1]) [µg/mL] | MIC (Clostridioides difficile [2]) [µg/mL] | MIC90 [3] [µg/mL] | MIC (Clostridioides difficile [4]) [µg/mL] | MIC (Clostridioides difficile [5]) [µg/mL] | MIC (Clostridioides difficile [6]) [µg/mL] | MIC (Clostridioides difficile [7]) [µg/mL] | MIC (Clostridioides difficile [8]) [µg/mL] | MIC (Staphylococcus aureus) [µg/mL] | MIC (Bacillus subtilis) [µg/mL] | MIC (Clostridioides difficile [9]) [µg/mL] | MIC (Clostridioides difficile [10]) [µg/mL] | MIC (Clostridioides difficile [11]) [µg/mL] | solubility at 5 h [12] [µg/mL]
1 | CCc1c(Cl)c(OCCOCCOCCOCCOCCOCCOCCOCCn2cc(CN3CCN(/N=C/c4c5c(O)c6c(O)c(C)c7c(c6c4O)C(=O)[C@@](C)(O/C=C/[C@H](OC)[C@@H](C)[C@@H](OC(C)=O)[C@H](C)[C@H](O)[C@H](C)[C@@H](O)[C@@H](C)/C=C/C=C(\C)C(=O)N5)O7)CC3)nn2)c(Cl)c(O)c1C(=O)O[C@@H]1[C@@H](O)[C@@H](OC)[C@@H](OC/C2=C\C=C\C[C@H](O)/C(C)=C/[C@H](CC)[C@@H](O[C@@H]3OC(C)(C)[C@@H](OC(=O)C(C)C)[C@H](O)[C@@H]3O)/C(C)=C/C(C)=C/C[C@@H]([C@@H](C)O)OC2=O)O[C@H]1C | 4 (≈ 1.75 µM) | ≤ 0.015 | 0.5 | ≤ 0.015 | ≤ 0.015 | ≤ 0.015 | ≤ 0.015 | 0.03 (≈ 0.0131 µM) | 4 (≈ 1.75 µM) | 4 (≈ 1.75 µM) | ≤ 0.015 | ≤ 0.015 | 0.03 (≈ 0.0131 µM) | 
2 | O=C(O)c1cn(C2CC2)c2cc(N3CCNCC3)c(F)cc2c1=O [CIPROFLOXACIN] |  |  | 1 |  |  |  |  |  |  |  |  |  |  | 
3 | CCc1c(Cl)c(OCC(=O)N2CCNCC2)c(Cl)c(O)c1C(=O)O[C@@H]1[C@@H](O)[C@@H](OC)[C@@H](OC/C2=C\C=C\C[C@H](O)/C(C)=C/[C@H](CC)[C@@H](O[C@@H]3OC(C)(C)[C@@H](OC(=O)C(C)C)[C@H](O)[C@@H]3O)/C(C)=C/C(C)=C/C[C@@H]([C@@H](C)O)OC2=O)O[C@H]1C | 0.06 (≈ 0.0507 µM) | 0.25 (≈ 0.211 µM) | 1 | 0.5 (≈ 0.422 µM) | 0.5 (≈ 0.422 µM) | 0.03 (≈ 0.0253 µM) | 0.03 (≈ 0.0253 µM) | 0.5 (≈ 0.422 µM) | > 64 | > 64 | 0.5 (≈ 0.422 µM) | 0.5 (≈ 0.422 µM) | 0.25 (≈ 0.211 µM) | 81 (≈ 68.4 µM)
4 | CCc1c(Cl)c(OCCCn2cc(CCN3CCC(N)CC3)nn2)c(Cl)c(O)c1C(=O)O[C@@H]1[C@@H](O)[C@@H](OC)[C@@H](OC/C2=C\C=C\C[C@H](O)/C(C)=C/[C@H](CC)[C@@H](O[C@@H]3OC(C)(C)[C@@H](OC(=O)C(C)C)[C@H](O)[C@@H]3O)/C(C)=C/C(C)=C/C[C@@H]([C@@H](C)O)OC2=O)O[C@H]1C | 1 (≈ 0.773 µM) | 2 (≈ 1.55 µM) | 4 | 4 (≈ 3.09 µM) | 8 (≈ 6.19 µM) | 0.5 (≈ 0.387 µM) | 4 (≈ 3.09 µM) | 8 (≈ 6.19 µM) | > 64 | > 64 | 8 (≈ 6.19 µM) | 2 (≈ 1.55 µM) | 4 (≈ 3.09 µM) | 
5 | CCc1c(Cl)c(OCC(=O)N2CCC(O)CC2)c(Cl)c(O)c1C(=O)O[C@@H]1[C@@H](O)[C@@H](OC)[C@@H](OC/C2=C\C=C\C[C@H](O)/C(C)=C/[C@H](CC)[C@@H](O[C@@H]3OC(C)(C)[C@@H](OC(=O)C(C)C)[C@H](O)[C@@H]3O)/C(C)=C/C(C)=C/C[C@@H]([C@@H](C)O)OC2=O)O[C@H]1C |  |  |  |  |  |  |  |  |  |  |  |  |  | 180 (≈ 150 µM)
6 | CCc1c(Cl)c(OCC(=O)N2CCC(O)CC2)c(Cl)c(OCC(=O)N2CCC(O)CC2)c1C(=O)O[C@@H]1[C@@H](O)[C@@H](OC)[C@@H](OC/C2=C\C=C\C[C@H](O)/C(C)=C/[C@H](CC)[C@@H](O[C@@H]3OC(C)(C)[C@@H](OC(=O)C(C)C)[C@H](O)[C@@H]3O)/C(C)=C/C(C)=C/C[C@@H]([C@@H](C)O)OC2=O)O[C@H]1C |  |  |  |  |  |  |  |  |  |  |  |  |  | 213 (≈ 159 µM)
7 | CCOC(=O)COc1c(Cl)c(CC)c(C(=O)O[C@@H]2[C@@H](O)[C@@H](OC)[C@@H](OC/C3=C\C=C\C[C@H](O)/C(C)=C/[C@H](CC)[C@@H](O[C@@H]4OC(C)(C)[C@@H](OC(=O)C(C)C)[C@H](O)[C@@H]4O)/C(C)=C/C(C)=C/C[C@@H]([C@@H](C)O)OC3=O)O[C@H]2C)c(OCC(=O)OCC)c1Cl | 16 (≈ 13 µM) | 16 (≈ 13 µM) | 0.5 | > 16 | > 16 | 4 (≈ 3.25 µM) | 16 (≈ 13 µM) | > 16 | 32 (≈ 26 µM) | 8 (≈ 6.5 µM) | > 16 | 16 (≈ 13 µM) | 16 (≈ 13 µM) | 

From ChEMBL document CHEMBL4665898, “Semisynthetic Analogs of the Antibiotic Fidaxomicin-Design, Synthesis, and Biological Evaluation” (ACS Med Chem Lett, 2020)
